{"source": "paper PMC6331719", "about": "(The EMBO Journal, 2018)", "key": {"TG2 and CFTR": {"system": "TG2 and CFTR", "assay": "Co-immunoprecipitation of TG2 and CFTR, Caco-2 cells", "assay_type": "cell-based, human", "settings": "Caco-2, pre-treatment"}, "TG2": {"system": "TG2", "assay": "TG2 activity and TG2-catalysed crosslinking in Caco-2 cells", "assay_type": "cell-based, human", "settings": "Caco-2, Z-DON or TG2 siRNA"}, "CFTR (Caco‐2 cells)": {"system": "CFTR (Caco‐2 cells)", "assay": "Ussing chamber, CFTR-dependent Cl- secretion in Caco-2 cells", "assay_type": "cell-based, human", "settings": "for Effect on forskolin-inducible chloride current: Caco-2 or T84, 3 h, peptides 20 μg/ml, PT gliadin 500 μg/ml", "summary_of_the_method": "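Caco-2 or T84 monolayers grown on 0.4-μm Transwells to 800–1,200 Ω cm2, then mounted in Ussing chambers. Ringer both sides, 37°C, gassed with 95% O2/5% CO2. Cells pretreated 3 h with peptides (20 μg/ml) or PT gliadin (500 μg/ml), or given bath peptides (100 μM, 3–5 min) after 100 μM amiloride. VX-770 10 μM for 5 min. Forskolin 20 μM; peak CFTRinh172-sensitive Isc.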"}, "[1]": {"system": "CFTR (Caco-2 and T84 cells)", "assay": "Iodide efflux by SPQ in intestinal epithelial cells", "assay_type": "cell-based, human", "settings": "forskolin stimulation, 20 μg/ml 3 h, n = 3"}, "CFTR": {"system": "CFTR", "assay": "Co-immunoprecipitation of CFTR with biotinylated peptide, Caco-2 cells", "assay_type": "binding, human", "settings": "Caco-2, biotinylated peptide, 1 h"}, "[2]": {"system": "recombinant human NBD1 (rhNBD1)", "assay": "Surface plasmon resonance, rhNBD1", "assay_type": "binding", "settings": "CM5 chip, 20°C, HEPES pH 7.4, 2 mM ATP, 5 mM MgCl2; at least three independent experiments", "summary_of_the_method": "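NBD1 was recombinant human residues 389–678, immobilised by amine coupling to 2000 RU; a blank flow cell served as reference. Running buffer also contained 150 mM NaCl, 0.05% Tween-20 and 1 mM DTT, at a flow of 20 μl/min. Each run used three start-up buffer injections, a zero control, then a concentration series of peptide analyte.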"}, "NBD1": {"target": "NBD1 (Homo sapiens, UniProt P13569, F429S/F494N/Q637R)", "sequence (P13569 389-678 F429S/F494N/Q637R)": "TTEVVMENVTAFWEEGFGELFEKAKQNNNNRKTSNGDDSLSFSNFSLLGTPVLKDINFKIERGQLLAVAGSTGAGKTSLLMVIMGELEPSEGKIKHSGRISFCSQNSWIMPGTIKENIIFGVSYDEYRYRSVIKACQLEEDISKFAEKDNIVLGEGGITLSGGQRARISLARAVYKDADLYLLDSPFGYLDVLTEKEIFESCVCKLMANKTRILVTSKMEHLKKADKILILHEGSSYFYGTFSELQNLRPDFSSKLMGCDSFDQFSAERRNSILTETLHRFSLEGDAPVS", "assay": "NBD1 ATPase activity", "assay_type": "biochemical"}, "Caco‐2 and T84 cells": {"system": "Caco‐2 and T84 cells", "assay": "Cell viability of Caco-2 / T84 cells", "assay_type": "cell-based, human", "settings": "3 h"}, "enterocytes / T cells": {"system": "enterocytes / T cells", "settings": "ref Maiuri et al, 2003; Meresse et al, 2009; Barone et al, 2014; cited from earlier work"}, "celiac PBMC": {"system": "celiac PBMC", "assay": "Caco-2 / celiac PBMC bidimensional co-culture, cytokine release", "assay_type": "cell-based, human", "settings": "lower compartment, celiac vs control PBMC"}, "TG2 and NBD1": {"system": "TG2 and NBD1", "assay": "Blue native PAGE, peptide with TG2 and rhNBD1", "assay_type": "binding, human", "settings": "Ca2+-activated TG2, biotinylated peptide", "summary_of_the_method": "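Recombinant proteins and the indicated peptides were pre-incubated together at 4°C for 30 min in buffer. Samples were then run under native conditions to preserve peptide/protein complexes.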"}, "[3]": {"target": "wild‐type human NBD1[389–673], without any solubilizing mutations (human, UniProt P13569-1 389-673)", "sequence (P13569 389-673, change not shown)": "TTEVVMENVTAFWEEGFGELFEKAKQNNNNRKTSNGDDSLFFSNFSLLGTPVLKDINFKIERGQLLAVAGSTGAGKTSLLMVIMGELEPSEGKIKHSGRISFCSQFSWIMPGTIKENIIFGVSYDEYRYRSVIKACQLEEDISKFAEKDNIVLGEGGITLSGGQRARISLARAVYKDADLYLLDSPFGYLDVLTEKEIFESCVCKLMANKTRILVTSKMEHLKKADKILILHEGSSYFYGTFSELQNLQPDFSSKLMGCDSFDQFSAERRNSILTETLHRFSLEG", "assay": "native gel or EMSA"}}, "note": "Square brackets hold non-standard residues; d marks the D form. Ends that are not written are not given here. Peptide text beside a SMILES is read from it. * marks the point of attachment. DON = [N-]=[N+]=CC(=O)CC[C@H](N)C(=O)O; Cbz = O=C(OCc1ccccc1)*", "data": [{"molecule": "CC(=O)OCOC(=O)CN(CC(=O)OCOC(C)=O)c1ccccc1OCCOc1ccccc1N(CC(=O)OCOC(C)=O)CC(=O)OCOC(C)=O", "note": "[BAPTA‐AM]", "values": [{"measurement": "Prevention of P31–43-induced TG2–CFTR interaction", "setting": "TG2 and CFTR", "value": "prevented"}]}, {"molecule": "COC(=O)[C@H](CC(C)C)NC(=O)[C@@H]1CCCN1C(=O)[C@@H](NC(=O)[C@H](CCC(=O)C=[N+]=[N-])NC(=O)OCc1ccccc1)C(C)C", "note": "[Z‐DON] (Cbz-[DON]VPL-OMe)", "values": [{"measurement": "Prevention of P31–43-induced TG2–CFTR interaction", "setting": "TG2 and CFTR", "value": "prevented"}, {"measurement": "Inhibition of P31–43-induced glutamine-lysine bonds in CFTR immunoprecipitates", "setting": "TG2", "value": "undetectable"}]}, {"molecule": "GAVAAVGVVAGA [PGAV]", "values": [{"measurement": "Effect on forskolin-inducible chloride current", "setting": "CFTR (Caco‐2 cells)", "value": "but not P57–68, P33‐mer or PGAV"}, {"measurement": "Effect on rate of iodide efflux", "setting": "[1]", "value": "not by P57–68 or PGAV"}]}, {"molecule": "LGQAAPFPPAAPY [4QA]", "values": [{"measurement": "Inhibition of CFTR function by modified peptide", "setting": "CFTR (Caco‐2 cells); Caco-2, 1 h", "value": "largely unable to inhibit CFTR function"}, {"measurement": "Co-immunoprecipitation with CFTR", "setting": "CFTR", "value": "marginal interaction with CFTR protein"}, {"measurement": "SPR binding to rhNBD1", "setting": "[2]", "value": "strongly reduced as compared to unmutated P31–43"}]}, {"molecule": "LGQQQPFPPQQPY-NH2 [P31–43, LGQQQPFPPQQPY]", "values": [{"measurement": "IC50", "setting": "NBD1", "value": 55.1, "unit": "µM"}, {"measurement": "Effect on cell viability", "setting": "Caco‐2 and T84 cells", "value": "did not affect cell viability"}]}, {"molecule": "LQLQPFPQPQLPY PQPQLPYPQPQLPYPQPQPF [P33‐mer]", "values": [{"measurement": "Effect on forskolin-inducible chloride current", "setting": "CFTR (Caco‐2 cells)", "value": "but not P57–68, P33‐mer or PGAV"}]}, {"molecule": "QLQPFPQPQLPY [P57–68]", "values": [{"measurement": "Enterocyte stress / T cell activation", "setting": "enterocytes / T cells", "value": "activating T cells in the absence of any toxic effect on epithelial cells"}, {"measurement": "IFN-γ production", "setting": "celiac PBMC", "value": "but not the P57–68 or P31–43 alone"}, {"measurement": "Effect on forskolin-inducible chloride current", "setting": "CFTR (Caco‐2 cells)", "value": "but not P57–68, P33‐mer or PGAV"}, {"measurement": "Binding to TG2 and complex formation with NBD1", "setting": "TG2 and NBD1", "value": "but not P57–68"}, {"measurement": "SPR binding to rhNBD1", "setting": "[2]", "value": "failed to induce any signal"}, {"measurement": "Effect on rate of iodide efflux", "setting": "[1]", "value": "not by P57–68 or PGAV"}]}, {"molecule": "LGQQQPFPPQQPY (also: biotin tag, position not given here)", "note": "[biotinylated P31–43]", "values": [{"measurement": "binding result", "setting": "[3]", "value": "binds"}]}]}
